According to ChEMBL document CHEMBL4513216, “Probing the Open Global Health Chemical Diversity Library for Multistage-Active Starting Points for Next-Generation Antimalarials” (ACS Infect Dis, 2020):

Assay: Toxicity liver stage against HepG2, at 10uM
Format: cell-based
Set-up: test concentration 10 uM, cell line HepG2-A16-CD81EGFP
Details: human, HepG2-A16-CD81EGFP cells; read-out: INHIBITION
Outline: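 Uninfected HepG2-A16-CD81EGFP cells, 3 × 10^3 per well, 1536-well, plated on prespotted compound at 10 μM final, parasite-free screening media added to match infected plates; puromycin 10 μM positive, DMSO 0.5% negative; run in parallel with 48 h PbLuc assay at 37 °C, 5% CO2; viability by CellTiter-Glo luminescence, normalized to controls.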

First: Cc1ccc(-n2ncc(C(=O)N(C)C3CCN(C)CC3)c2N)cc1C
Second: CN(C1CCN(c2ccccn2)CC1)S(=O)(=O)c1cccc(F)c1
The cytotoxicity at 10 µM of the first is lower: -8.56% for the first, 10.8% for the second.

Going from `CN1CCN(CC(CC(=O)Nc2ccc(Cl)cc2)C(=O)O)CC1` (stereo unspecified) to `CC(C)c1ccc(C(C)N2CCCN(C(N)=O)CC2)cc1` (stereo unspecified), the cytotoxicity at 10 µM falls from 2.83% to -4.24%.

Compared with `O=C(CC1CCCC1)Nc1ccc(-n2cc(Cl)cn2)nc1`, `Cc1cc(NC(=O)Cc2ccccc2O)cnc1N1CCCCC1` is higher in cytotoxicity at 10 µM: -56.3% for the first, -0.134% for the second.

First: COC(C)(CNS(=O)(=O)c1cnn(C)c1)c1ccccc1F (stereo unspecified)
Second: Cn1cc(C2CCCN2C(=O)Cn2c(=O)oc3ccccc32)cn1 (stereo unspecified)
The cytotoxicity at 10 µM of the first is lower: -4.8% for the first, 1.84% for the second.

Compared with `CC(C)c1nnc2ccc(N3CCC(C(=O)NC4CC4)CC3)nn12`, `COc1c(CNC2CCC(O)CC2)c(C(C)C)nn1C` (stereo unspecified) is lower in cytotoxicity at 10 µM: -5.01% for the first, -6.59% for the second.

First: Cc1ccc2c(ccn2CCC(=O)N2CCC(C(N)=O)CC2)c1
Second: NC(=O)CC1CCCCN1C(=O)Cc1cccc(Br)c1 (stereo unspecified)
The cytotoxicity at 10 µM of the first is lower: -12.6% for the first, 1.77% for the second.

Compared with `Cc1cc(N2CCN(C3CCOCC3)CC(C(=O)N(C)C)C2)ncn1` (stereo unspecified), `CN(C)C(=O)COCC1CN(C2CCC2)Cc2ncn(C)c21` (stereo unspecified) is higher in cytotoxicity at 10 µM: 3.74% for the first, 14.1% for the second.

Compared with `O=C(c1ccc(=O)[nH]n1)N1CCCC(O)(CN2CCC(F)(F)CC2)CC1` (stereo unspecified), `Cc1cccc(N2CCC3(CCCN(C(=O)c4cccnc4)C3)C2)n1` (stereo unspecified) is higher in cytotoxicity at 10 µM: -8.71% for the first, 0.677% for the second.

Going from `COCCNc1ccc(CC2CCCN(Cc3c[nH]cn3)C2)nn1` (stereo unspecified) to `Cc1nc(CN2CCCC(NCc3cccc4ccccc34)C2)no1` (stereo unspecified), the cytotoxicity at 10 µM rises from -2.7% to -0.819%.

Compared with `Cc1cc(-c2cnc(NC3CCCC3)nc2-c2ccco2)on1`, `CC(=O)NCC1CCN(c2ccnc3ccc(Br)cc23)CC1` is higher in cytotoxicity at 10 µM: -7.56% for the first, 14.2% for the second.

Compared with `O=C(c1ccc(Cl)cc1)N1CCC2(C1)C(=O)Nc1ccccc12` (stereo unspecified), `CN1CC2(CCN(C(=O)CCc3nc4cccnc4n3C)C2)OC1=O` (stereo unspecified) is lower in cytotoxicity at 10 µM: 1.91% for the first, 1.56% for the second.

Compared with `O=C(CN(Cc1cccs1)C1CCS(=O)(=O)C1)NCCc1cccs1` (stereo unspecified), `CN(Cc1nnn(CC2CCC2)n1)C(=O)c1ccccc1` is higher in cytotoxicity at 10 µM: -11.5% for the first, -6.06% for the second.

Going from `CN(CCc1ccccn1)C(=O)Nc1cccnc1-n1cccn1` to `O=C(NCCNc1ncccn1)NCCc1c(F)cccc1F`, the cytotoxicity at 10 µM rises from 3.25% to 7.49%.

Compared with `CC(C)(C)OC(=O)NCC1CCCCN1Cc1ccncc1` (stereo unspecified), `c1cc(CN2C[C@@H]3COC[C@]3(COCC3CC3)C2)ccn1` is lower in cytotoxicity at 10 µM: 9.04% for the first, -3.29% for the second.

Going from `COc1cccc(CN(C)Cc2cc(C#N)ccc2F)c1OC` to `COCCn1ccc(NC(=O)Nc2cccc(C#N)c2)n1`, the cytotoxicity at 10 µM rises from -5% to 4%.

First: Cc1cc(CN2CCN(C(=O)C(C(C)C)n3cncn3)CC2)on1 (stereo unspecified)
Second: Cc1nc(C)n(CC2CCCN(CC(=O)Nc3cc(C)on3)C2)n1 (stereo unspecified)
The cytotoxicity at 10 µM of the first is higher: 2.35% for the first, -3.1% for the second.

Compared with `Cc1cc(NC(=O)CNC(C)(C)c2ccc3c(c2)OCCO3)no1`, `Cc1cccc(OCCC(=O)NCC(C)(C)C(N)=O)c1` is higher in cytotoxicity at 10 µM: -7.1% for the first, -6.38% for the second.

Going from `Cc1noc(C2CCN(C(C)c3nc(C(C)(C)C)no3)CC2)n1` (stereo unspecified) to `CC1CCN(C(=O)C(C)N2CCc3[nH]nc(C(F)(F)F)c3C2)CC1` (stereo unspecified), the cytotoxicity at 10 µM falls from 4.13% to 2.54%.

Going from `CSC1(CNC(=O)CCc2ccc(Cl)s2)CCOCC1` to `Cc1ccc(CN(CCCN2CCOCC2)Cc2[nH]cnc2C)o1`, the cytotoxicity at 10 µM falls from 6.45% to -12.9%.

First: COc1c(C2CCCN2C(=O)c2cc(Cl)c[nH]2)c(C)nn1C (stereo unspecified)
Second: COCCN(C)C[C@@H]1CN(C(=O)c2ccc(C)cc2)C[C@@H]1CO
The cytotoxicity at 10 µM of the first is higher: 4.6% for the first, -9.21% for the second.

Going from `CC(=O)N[C@@H](CC(C)C)C(=O)N1CCC(n2cc(CO)nn2)CC1` to `CCc1ocnc1C(=O)N1CCC(C2CCN(c3ncccn3)CC2)C1` (stereo unspecified), the cytotoxicity at 10 µM falls from 9.56% to 3.6%.

Going from `COCCN(C)CCN1CC2(CCN(C3CCCCC3)CC2)OC1=O` to `c1cnc(N2CCCC3(CCN(CC4CCOC4)CC3)C2)nc1` (stereo unspecified), the cytotoxicity at 10 µM falls from 3.73% to -2.21%.

Going from `CCN(CC)CCn1ccnc1-c1cccc(O)c1` to `C/C(=C\c1ccco1)CN(C)C(C)Cc1cc(C)ccn1` (stereo unspecified), the cytotoxicity at 10 µM rises from -5.13% to 0.277%.
